{"data": "Measured values pooled from the literature", "read-out": "metabolic stability", "host": "human", "note": "Each line is one published result; the experiments were not run side by side."}
{"SMILES": "C[C@H](O)c1cnc(NS(=O)(=O)c2ccc(Cl)c(Cl)c2)nc1", "matrix": "hepatocytes", "tested at": "1 µM", "quantity": "hepatocyte CLint", "value": "< 3 µL/min/10⁶ cells"}
{"SMILES": "CNC(C)(C)COCC(=O)N1CCC[C@H](C(=O)NCc2nc(-c3ccc(C(F)(F)F)cc3)cs2)C1", "matrix": "liver microsomes", "tested at": "0.5 µM", "quantity": "microsomal CLint", "value": "12 µL/min/mg"}
{"SMILES": "O=c1c2cccc(Oc3ccc(OC(F)(F)F)cc3)c2[nH]c2cc(Cl)cc(F)c12", "matrix": "liver microsomes", "tested at": "1 µM", "pH": "pH 7.4", "quantity": "microsomal CLint", "value": "6.75 µL/min/mg"}
{"SMILES": "COCC(=O)N1CCC[C@H](C(=O)NCc2nc(-c3ccc(C#N)cc3)cs2)C1", "matrix": "liver microsomes", "tested at": "0.5 µM", "quantity": "scaled CLint", "value": "12 mL/min/kg"}
{"SMILES": "CCN(CC)CCOc1ccc2c(=O)c3c([nH]c2c1)CCCC3", "matrix": "liver microsomes", "tested at": "1 µM", "pH": "pH 7.4", "quantity": "microsomal CLint", "value": "6.65 µL/min/mg"}
{"SMILES": "CCONC(=O)N1CCC[C@H](C(=O)NCc2nc(-c3ccc(C#N)cc3)cs2)C1", "matrix": "liver microsomes", "tested at": "0.5 µM", "quantity": "scaled CLint", "value": "11 mL/min/kg"}
{"SMILES": "CC(C)(C)OC(=O)N1CCC(Oc2ccc3c(=O)c4c(F)cc(Cl)cc4[nH]c3c2)C1 (stereo not drawn)", "matrix": "liver microsomes", "tested at": "1 µM", "pH": "pH 7.4", "quantity": "microsomal CLint", "value": "17.3 µL/min/mg"}
{"SMILES": "CCOCC(=O)N1CCC[C@H](C(=O)NCc2nc(-c3ccc(C)nc3)cs2)C1", "matrix": "hepatocytes", "tested at": "0.5 µM", "quantity": "scaled CLint", "value": "33 mL/min/kg"}
{"SMILES": "O=c1c2ccc(OCc3cccc(OC(F)(F)F)c3)cc2[nH]c2ccc(Cl)c(F)c12", "matrix": "liver microsomes", "tested at": "1 µM", "pH": "pH 7.4", "quantity": "microsomal CLint", "value": "1.24 µL/min/mg"}
{"SMILES": "C[C@H](O)c1cnc(NS(=O)(=O)c2ccc(C(F)(F)F)c(Cl)c2)nc1", "matrix": "hepatocytes", "tested at": "1 µM", "quantity": "hepatocyte CLint", "value": "< 3 µL/min/10⁶ cells"}
{"SMILES": "COCC(=O)N1CCC[C@H](C(=O)NCc2nc(-c3ccccc3)cs2)C1", "matrix": "hepatocytes", "tested at": "0.5 µM", "quantity": "scaled CLint", "value": "29 mL/min/kg"}
{"SMILES": "CNS(=O)(=O)c1ccc(Nc2ncc(C(F)(F)F)c(N3CCC[C@](C)(O)C3)n2)c(C)c1", "matrix": "liver microsomes", "tested at": "1 µM", "quantity": "scaled CLint", "value": "29 mL/min/kg"}
{"SMILES": "CCCN(CCC)CCOc1ccc2c(=O)c3c([nH]c2c1)CCCC3", "matrix": "liver microsomes", "tested at": "1 µM", "pH": "pH 7.4", "quantity": "microsomal CLint", "value": "17.5 µL/min/mg"}
{"SMILES": "Cc1cc(S(=O)(=O)N[C@]2(C)C[C@H](N3CCN(CC4CCN(c5ccc6c(c5F)n(C)c(=O)n6C5CCC(=O)NC5=O)CC4)CC3)C2)ccc1Nc1ncc(C(F)(F)F)c(N2CCC[C@](C)(O)C2)n1 (stereo partly drawn)", "matrix": "liver microsomes", "tested at": "1 µM", "quantity": "scaled CLint", "value": "251 mL/min/kg"}
{"SMILES": "O=c1c2cc(F)c(Oc3ccc(OC(F)(F)F)cc3)cc2[nH]c2cc(Cl)cc(F)c12", "matrix": "liver microsomes", "tested at": "1 µM", "pH": "pH 7.4", "quantity": "microsomal CLint", "value": "2.63 µL/min/mg"}
{"SMILES": "Cc1cc(S(=O)(=O)N[C@H]2CC[C@H](CN3CCN(c4ccc(NC5CCC(=O)NC5=O)cc4F)CC3)CC2)ccc1Nc1ncc(C(F)(F)F)c(N2CCC[C@](C)(O)C2)n1 (stereo partly drawn)", "matrix": "liver microsomes", "tested at": "1 µM", "quantity": "scaled CLint", "value": "< 14 mL/min/kg"}
{"SMILES": "CCCCN(CCCC)CCCOc1ccc2c(=O)c3c([nH]c2c1)CCCC3", "matrix": "liver microsomes", "tested at": "1 µM", "pH": "pH 7.4", "quantity": "microsomal CLint", "value": "91.8 µL/min/mg"}
{"SMILES": "CNS(=O)(=O)c1ccc(Nc2ncc(C(F)(F)F)c(N3CCC(C)(O)CC3)n2)c(C)c1", "matrix": "liver microsomes", "tested at": "1 µM", "quantity": "scaled CLint", "value": "48 mL/min/kg"}
{"SMILES": "Cc1ccc(-c2csc(CNC(=O)[C@H]3CCCN(C(=O)[C@H]4CCC(C)(C)O4)[C@H]3C)n2)cn1", "matrix": "liver microsomes", "tested at": "0.5 µM", "quantity": "microsomal CLint", "value": "155 µL/min/mg"}
{"SMILES": "Cc1cc(S(=O)(=O)NC2CCC(CC3CCN(c4ccc(C5CCC(=O)NC5=O)cc4)CC3)CC2)ccc1Nc1ncc(C(F)(F)F)c(N2CCC[C@](C)(O)C2)n1 (stereo partly drawn)", "matrix": "liver microsomes", "tested at": "1 µM", "quantity": "scaled CLint", "value": "17 mL/min/kg"}
{"SMILES": "O=c1c2ccc(Oc3ccc(OC(F)(F)F)cc3)cc2[nH]c2cc(Cl)c(F)cc12", "matrix": "liver microsomes", "tested at": "1 µM", "pH": "pH 7.4", "quantity": "microsomal CLint", "value": "5.07 µL/min/mg"}
{"SMILES": "C[C@]1(O)CCCN(c2nc(Nc3ccc(S(=O)(=O)N[C@H]4CC[C@H](CN5CCN(c6ccc(C7CCC(=O)NC7=O)c(F)c6)CC5)CC4)cc3F)ncc2C(F)(F)F)C1 (stereo partly drawn)", "matrix": "liver microsomes", "tested at": "1 µM", "quantity": "scaled CLint", "value": "< 14 mL/min/kg"}
{"SMILES": "NCCOCC(=O)N1CCC[C@H](C(=O)NCc2nc(-c3ccc(C(F)(F)F)cc3)cs2)C1", "matrix": "hepatocytes", "tested at": "0.5 µM", "quantity": "scaled CLint", "value": "< 3.4 mL/min/kg"}
{"SMILES": "Cc1cc(S(=O)(=O)NC2CC(N3CCN(CC4CCN(c5cccc6c5n(C)c(=O)n6C5CCC(=O)NC5=O)CC4)C4(CC4)C3)C2)ccc1Nc1ncc(C(F)(F)F)c(N2CCC[C@](C)(O)C2)n1 (stereo partly drawn)", "matrix": "liver microsomes", "tested at": "1 µM", "quantity": "scaled CLint", "value": "34 mL/min/kg"}
{"SMILES": "COc1cc(-c2cc(C(C)=O)n3ccccc23)c(OC)cc1Cn1ccnc1", "matrix": "liver microsomes", "pH": "pH 7.4", "quantity": "scaled CLint", "value": "15.6 mL/min/kg"}
{"SMILES": "CNS(=O)(=O)c1ccc(Nc2ncc(C(F)(F)F)c([C@H]3CC[C@@](C)(O)CC3)n2)c(C)c1", "matrix": "liver microsomes", "tested at": "1 µM", "quantity": "scaled CLint", "value": "< 14 mL/min/kg"}
{"SMILES": "COCC(=O)N1CCC[C@H](C(=O)NCc2nc(-c3ccc(F)cc3)cs2)C1", "matrix": "liver microsomes", "tested at": "0.5 µM", "quantity": "microsomal CLint", "value": "14 µL/min/mg"}
